Experimental data as given in ChEMBL document CHEMBL3124896, “Optimization of the lactam side chain of 7-azaindenoisoquinoline topoisomerase I inhibitors and mechanism of action studies in cancer cells” (2014).
Values belong to the molecule of their own block, whether it stands above or below them. The source made the active and inactive calls. No cut-off for these calls is given here.

Columns and labels:
[1] = target: T1, DNA topoisomerase 1 (Homo sapiens) (UniProt P11387); assay: Inhibition of human recombinant topoisomerase 1 using radiolabeled DNA as substrate after 20 mins by SDS-PAGE
T1 sequence (whole entry): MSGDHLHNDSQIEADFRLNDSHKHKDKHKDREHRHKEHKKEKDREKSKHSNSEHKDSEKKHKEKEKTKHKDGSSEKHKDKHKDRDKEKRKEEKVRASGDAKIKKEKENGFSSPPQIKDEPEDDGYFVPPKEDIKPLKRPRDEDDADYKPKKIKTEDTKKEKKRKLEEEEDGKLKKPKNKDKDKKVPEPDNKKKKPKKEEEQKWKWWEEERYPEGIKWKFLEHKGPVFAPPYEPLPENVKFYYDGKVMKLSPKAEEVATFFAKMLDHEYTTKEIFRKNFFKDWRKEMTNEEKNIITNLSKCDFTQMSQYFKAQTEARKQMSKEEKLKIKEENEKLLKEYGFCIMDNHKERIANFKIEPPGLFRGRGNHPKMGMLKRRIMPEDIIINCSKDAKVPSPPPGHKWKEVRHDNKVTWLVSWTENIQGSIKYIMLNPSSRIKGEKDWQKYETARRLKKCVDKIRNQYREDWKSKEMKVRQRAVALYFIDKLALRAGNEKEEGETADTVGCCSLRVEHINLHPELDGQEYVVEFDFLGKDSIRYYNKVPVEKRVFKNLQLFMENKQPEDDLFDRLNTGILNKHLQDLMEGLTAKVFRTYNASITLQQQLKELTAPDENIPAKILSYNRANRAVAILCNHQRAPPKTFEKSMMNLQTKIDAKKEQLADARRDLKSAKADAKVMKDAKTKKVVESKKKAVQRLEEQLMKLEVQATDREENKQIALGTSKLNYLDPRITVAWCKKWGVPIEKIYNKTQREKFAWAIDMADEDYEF
How it was run: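 A 117 bp oligonucleotide was 3′-end-labelled with [α-32P]dGTP by Klenow fill-in. Reactions were stopped with 0.5% SDS and run on 20% denaturing polyacrylamide gels. Cleavage bands were scored visually on a semiquantitative scale.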

HOP-62 = assay: Cytotoxicity against human HOP62 cells by SRB assay; assay type: functional
SN12C = assay: Cytotoxicity against human SN12C cells by SRB assay; assay type: functional
HCT-116 [2] = assay: Cytotoxicity against human HCT116 cells by SRB assay; assay type: functional
OVCAR-3 = assay: Cytotoxicity against human OVCAR3 cells by SRB assay; assay type: functional
DU-145 [3] = assay: Cytotoxicity against human DU145 cells by SRB assay; assay type: functional
[4] = target: T1, DNA topoisomerase 1 (Homo sapiens); assay: Inhibition of human recombinant topoisomerase 1 using radiolabeled DNA as substrate at 0.1 to 100 uM after 20 mins by SDS-PAGE
How it was run: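 Baculovirus-purified human recombinant Top1 with ~2 nM of a 117 bp oligonucleotide, 3′-end-labeled with [α-32P]dGTP by Klenow fill-in. Drugs at 0.1, 1, 10, 100 μM; 25 °C, 20 min. Stopped with 0.5% SDS, run on 20% denaturing PAGE, phosphorimaged. Cleavage bands scored visually against camptothecin standard.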

UACC-62 = assay: Cytotoxicity against human UACC62 cells by SRB assay; assay type: functional
SF-539 = assay: Cytotoxicity against human SF539 cells by SRB assay; assay type: functional
MCF7 = assay: Cytotoxicity against human MCF7 cells by SRB assay; assay type: functional
[5] = Cytotoxicity against human mitoxantrone-resistant H460 cells after 72 hrs by MTT assay; assay type: functional; conditions: NCI-H460, 72 h
How it was run: (§1)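 Cells were seeded 24 h before dosing and exposed continuously for 72 h. Growth was read by colorimetric MTS assay and expressed relative to vehicle-treated controls set at 100. GI50 is the level giving 50% growth inhibition, from at least two independent determinations. HCT116 and siTop1 cells were kept in RPMI 1640/10% FBS with 100 μg/mL hygromycin; RC0.1 in RPMI 1640/10% FBS.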

[6] = target: T1, DNA topoisomerase 1 (Homo sapiens); assay: Inhibition of human recombinant topoisomerase 1 in human HCT116 cells assessed as reversal of topoisomerase 1-DNA cleavage complex stabilization at 1 uM incubated for 1 hr followed by compound washout measured up to 6 hrs by DNA immunoblotting analysis; assay type: cell-based; conditions: HCT-116
How it was run: (§2)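 10^6 HCT116 cells were treated with 1 μM for 1 h, and for reversal were held in drug-free medium for the set times. Cells were lysed with DNAzol and genomic DNA was isolated and sonicated. Serial dilutions were slot-blotted onto membranes and Top1–DNA complexes detected with the C21 anti-Top1 monoclonal antibody by immunoblotting (ICE method).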

[7] = Cytotoxicity against human H460 cells after 72 hrs by MTT assay; assay type: functional; conditions: NCI-H460, 72 h; how it was run: as §1
[8] = Resistance ratio of GI50 for human mitoxantrone-resistant H460 cells to GI50 for human H460 cells; assay type: functional
How it was run: (§3)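 Relative resistance = GI50 in the resistant subline divided by GI50 in the parental line. Both GI50s came from 72 h continuous-exposure MTS growth assays, each based on at least two independent determinations.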

[9] = target: T1, DNA topoisomerase 1 (Homo sapiens); assay: Inhibition of human recombinant topoisomerase 1 in human HCT116 cells assessed as reversal of topoisomerase 1-DNA cleavage complex stabilization at 1 uM incubated for 1 hr followed by compound washout measured after 24 hrs by DNA immunoblotting analysis; assay type: cell-based; conditions: HCT-116; how it was run: as §2
[10] = target: T1, DNA topoisomerase 1 (Homo sapiens); assay: Inhibition of human recombinant topoisomerase 1 in human HCT116 cells assessed as stabilization of topoisomerase 1-DNA cleavage complex at 1 uM after 1 hr by DNA immunoblotting analysis; assay type: cell-based; conditions: HCT-116; how it was run: as §2
HCT-116 [11] = assay: Cytotoxicity against human HCT116 cells after 72 hrs by MTT assay; assay type: functional; conditions: HCT-116, 72 h; how it was run: as §1
[12] = target: T1, DNA topoisomerase 1 (Homo sapiens); assay: Inhibition of human recombinant topoisomerase 1 in human HCT116 cells assessed as DNA-protein cross linking at 1 uM incubated for 1 hr followed by compound washout measured after 1 hr; assay type: cell-based; conditions: HCT-116
How it was run: (§4)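 In HCT116 cells, Top1 cleavage complexes were quantified as DNA–protein cross-links by alkaline elution, plotting the fraction of DNA retained on the filter against time. Persistence was read 1 h after drug removal. The negative control was untreated cells given 30 Gy irradiation to create strand breaks.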

[13] = Cytotoxicity against human KB 3.1 cells after 72 hrs by MTT assay; assay type: functional; conditions: KB 3-1, 72 h; how it was run: as §1
HCT-116 [14] = assay: Induction of DNA damage in human HCT116 cells assessed as induction of histone gamma-H2AX level at 1 uM after 1 hr by flow cytometry
HCT-116 [15] = assay: Resistance ratio of GI50 for human HCT116 cells transfected with Top1-siRNA to GI50 for human HCT116 cells; assay type: functional; how it was run: as §3
HCT-116 [16] = assay: Cytotoxicity against human HCT116 cells transfected with Top1-siRNA after 72 hrs by MTT assay; assay type: functional; conditions: HCT-116, 72 h; how it was run: as §1
[17] = Cytotoxicity against human RC0.1 cells after 72 hrs by MTT assay; assay type: functional; how it was run: as §1
DU-145 [18] = assay: Resistance ratio of GI50 for human RC0.1 cells to GI50 for human DU145 cells; assay type: functional; how it was run: as §3
HCT-116 [19] = assay: Cell cycle arrest in human HCT116 cells at 1 uM after 1 hr by propidium iodide staining-based FACS analysis; assay type: functional
How it was run: (§5)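 HCT116 cells exposed to 1 μM drug for 1 h, then kept in drug-free medium for the stated times. Fixed cells were stained with propidium iodide and analysed by flow cytometry for DNA content histograms. Phase distributions were computed from the histograms.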

[20] = Cytotoxicity against vinblastine-resistant human KBV1 cells after 72 hrs by MTT assay; assay type: functional; conditions: KB-V1, 72 h; how it was run: as §1
HCT-116 [21] = assay: Cell cycle arrest in human HCT116 cells at 1 uM incubated for 1 hr followed by compound washout measured up to 1 hr by propidium iodide staining-based FACS analysis; assay type: functional; how it was run: as §5
DU-145 [22] = assay: Cytotoxicity against human DU145 cells after 72 hrs by MTT assay; assay type: functional; conditions: DU-145, 72 h; how it was run: as §1
HCT-116 [23] = assay: Cell cycle arrest in human HCT116 cells assessed as accumulation at S phase at 1 uM incubated for 1 hr followed by compound washout measured after 3 hrs by propidium iodide staining-based FACS analysis; assay type: functional; how it was run: as §5
[24] = Resistance ratio of GI50 for vinblastine-resistant human KBV1 cells to GI50 for human KB 3.1 cells; assay type: functional
[25] = target: T1, DNA topoisomerase 1 (Homo sapiens); assay: Inhibition of human recombinant topoisomerase 1 in human HCT116 cells assessed as DNA-protein cross linking at 1 uM after 1 hr; assay type: cell-based; conditions: HCT-116; how it was run: as §4
HCT-116 [26] = assay: Cell cycle arrest in human HCT116 cells assessed as accumulation at G2 phase at 1 uM incubated for 1 hr followed by compound washout measured after 6 to 48 hrs by propidium iodide staining-based FACS analysis; assay type: functional; how it was run: as §5

Compound: COc1cnc2c(c1)C(=O)c1c-2n(CCCN2CCOCC2)c(=O)c2cc(OC)c(OC)cc12
inhibition [1]: Active

Compound: COc1cnc2c(c1)C(=O)c1c-2n(CCCN2CCC(O)CC2)c(=O)c2cc([N+](=O)[O-])ccc12
GI50 (HOP-62): < 10 nM | GI50 (SN12C): < 10 nM | GI50 (HCT-116 [2]): 10 nM | GI50 (OVCAR-3): 58 nM | GI50 (DU-145 [3]): < 10 nM | inhibition [4]: Active | GI50 (UACC-62): < 10 nM | GI50 (SF-539): 10 nM | GI50 (MCF7): < 10 nM

Compound: CN(C)CCCn1c2c(c3ccc([N+](=O)[O-])cc3c1=O)C(=O)c1cccnc1-2
GI50 (HOP-62): 1940 nM | GI50 (SN12C): 1560 nM | inhibition [1]: Active | GI50 (HCT-116 [2]): 486 nM | GI50 (OVCAR-3): 3120 nM | GI50 (DU-145 [3]): 1550 nM | GI50 (UACC-62): 3400 nM | GI50 (SF-539): 3140 nM | GI50 (MCF7): 474 nM

Compound: CC[C@@]1(O)C(=O)OCc2c1cc1n(c2=O)Cc2cc3c(CN(C)C)c(O)ccc3nc2-1 [TOPOTECAN]
GI50 [5]: > 1000 nM | inhibition [6]: Active | GI50 [7]: 44.7 nM | RatioGI50 [8]: >22.39 | inhibition [9]: Active | inhibition [10]: Active

Compound: COc1cnc2c(c1)C(=O)c1c-2n(CCCn2ccnc2)c(=O)c2cc([N+](=O)[O-])ccc12.Cl
GI50 (HOP-62): < 10 nM | GI50 (HCT-116 [11]): 21.9 nM | GI50 (SN12C): < 10 nM | inhibition [12]: Active | GI50 [13]: 417 nM | Activity (HCT-116 [14]): 37.3% | GI50 [5]: 417 nM | RatioGI50 (HCT-116 [15]): 3.24 | GI50 (HCT-116 [2]): < 10 nM | GI50 (OVCAR-3): 25 nM | GI50 (HCT-116 [16]): 70.8 nM | GI50 [17]: > 1000 nM | GI50 (DU-145 [3]): < 10 nM | inhibition [4]: Active | GI50 (UACC-62): < 10 nM | inhibition [6]: Active | GI50 [7]: 21.9 nM | RatioGI50 (DU-145 [18]): >21.88 | Activity (HCT-116 [19]): Active | GI50 [20]: 427 nM | RatioGI50 [8]: 19.05 | Activity (HCT-116 [21]): Active | GI50 (DU-145 [22]): 45.7 nM | Activity (HCT-116 [23]): Active | inhibition [9]: Active | GI50 (SF-539): < 10 nM | RatioGI50 [24]: 1.02 | inhibition [25]: Active | Activity (HCT-116 [26]): Active | GI50 (MCF7): < 10 nM | inhibition [10]: Active

Continued, in another order:

inhibition [4]: Active
Compound: COc1cnc2c(c1)C(=O)c1c-2n(CCCN(C)CCO)c(=O)c2cc([N+](=O)[O-])ccc12
GI50 (HOP-62): 28 nM | GI50 (SN12C): 39 nM | GI50 (HCT-116 [2]): 49 nM | GI50 (OVCAR-3): 180 nM | GI50 (DU-145 [3]): 36 nM | GI50 (UACC-62): 29 nM | GI50 (SF-539): 34 nM | GI50 (MCF7): 13 nM

inhibition [4]: Active
Compound: COc1cnc2c(c1)C(=O)c1c-2n(CCCN)c(=O)c2cc([N+](=O)[O-])ccc12
GI50 (HOP-62): 19 nM | GI50 (SN12C): 40 nM | GI50 (HCT-116 [2]): 36 nM | GI50 (OVCAR-3): 98 nM | GI50 (DU-145 [3]): 35 nM | GI50 (UACC-62): 24 nM | GI50 (SF-539): 73 nM | GI50 (MCF7): < 10 nM

inhibition [1]: Active
Compound: COc1cnc2c(c1)C(=O)c1c-2n(CCCN(C)C)c(=O)c2cc([N+](=O)[O-])ccc12
